The values below come from BindingDB's records for doi:10.1021/jm00080a008 (Merck Sharp and Dohme Research Laboratories, 1992).

Assay [1] addresses T1, Myeloperoxidase (Homo sapiens, UniProt P05164).
T1 sequence (P05164 whole entry): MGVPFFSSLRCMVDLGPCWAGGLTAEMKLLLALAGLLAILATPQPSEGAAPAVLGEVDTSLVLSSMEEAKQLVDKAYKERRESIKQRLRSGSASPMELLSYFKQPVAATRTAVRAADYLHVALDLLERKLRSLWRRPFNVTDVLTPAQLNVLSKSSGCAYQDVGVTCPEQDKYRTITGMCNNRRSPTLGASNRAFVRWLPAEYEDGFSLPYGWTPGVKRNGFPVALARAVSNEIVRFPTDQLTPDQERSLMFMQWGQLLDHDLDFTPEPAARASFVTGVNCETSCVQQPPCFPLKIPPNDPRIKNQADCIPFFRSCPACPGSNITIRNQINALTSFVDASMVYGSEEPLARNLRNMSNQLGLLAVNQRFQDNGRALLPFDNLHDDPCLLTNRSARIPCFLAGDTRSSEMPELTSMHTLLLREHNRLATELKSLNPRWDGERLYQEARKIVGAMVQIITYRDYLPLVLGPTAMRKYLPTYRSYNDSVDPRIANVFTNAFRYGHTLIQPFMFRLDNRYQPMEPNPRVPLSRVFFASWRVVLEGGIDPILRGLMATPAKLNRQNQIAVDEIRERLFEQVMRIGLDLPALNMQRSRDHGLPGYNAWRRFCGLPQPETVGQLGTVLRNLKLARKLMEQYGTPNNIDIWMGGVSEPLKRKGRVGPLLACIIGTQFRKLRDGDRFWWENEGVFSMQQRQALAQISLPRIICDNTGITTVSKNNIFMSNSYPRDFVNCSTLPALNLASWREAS
In words: ChEBML_223053. As for the experimental part:
(§1) Compound was tested for the induction of nonspecific myeloperoxidase (MPO) release

The target in assay [2] is T1, Myeloperoxidase. The assay is described as §1. In a few lines:
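Freshly isolated human PMN (Ficoll-Hypaque, erythrocytes lysed with NH4Cl/EDTA/KHCO3), 4×10^5/mL in HBSS. Preincubated with compound or 1% aqueous DMSO 20 min at 37 °C, then cytochalasin B (5 μg/mL final) 5 min. Stimulated 5 min at 37 °C with C5a or fMLF, or no stimulus for nonspecific release. MPO read with dimethoxybenzidine/H2O2 at pH 6.0, azide-quenched at 2 min, A450. Duplicate or triplicate.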

Molecules are shown by their SMILES. Some results are limits rather than exact numbers.

As a reminder, the EC50 is the concentration giving half of the maximal effect. The low end stands for greater potency, the high end for weaker potency. In turn, `Cc1cc(N)c2cc(NC(=O)Nc3ccc4nc(C)cc(N)c4c3)ccc2n1` [Aminoquinuride] had an EC50 in assay [1] of less than 3 µM.
For `Cc1cc(N)c2cc(NC(=O)/C=C/c3ccccc3Cl)ccc2n1` [MLS000737665], in assay [2], the EC50 was less than 3 µM.
